TNF death inh = inhibitors of TNF-alpha induced necroptosis in Jurkat FADD-/- cells; activation (protection from cell death), % at 10 µM; hit rate 0.068% among 220,000; Jurkat FADD-/- TNF necroptosis rescue, ATP luminescence, 24 h; 0 = TNF only, 100 = no-TNF cells;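 active means activation, meaning protection from cell death, of at least 50% relative to plate controls; inactive means activation below 50%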;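 further: necroptosis triggered by 40 ng/mL TNF-alpha added together with compound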
RBBP9 inh = blocks human serine hydrolase RBBP9; recombinant RBBP9, FP-Rh probe fluorescence polarization; inhibition, % at 7.94 µM; hit rate 0.2% among 220,000; AID 1515;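 active means inhibition above the campaign mean of all tested compounds plus 3 SD, cut at about 14% in these data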;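 further: plate controls were DMSO wells with RBBP9 for no effect and wells lacking RBBP9 protein for full effect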
Target sequence (O75884 whole entry, looked up): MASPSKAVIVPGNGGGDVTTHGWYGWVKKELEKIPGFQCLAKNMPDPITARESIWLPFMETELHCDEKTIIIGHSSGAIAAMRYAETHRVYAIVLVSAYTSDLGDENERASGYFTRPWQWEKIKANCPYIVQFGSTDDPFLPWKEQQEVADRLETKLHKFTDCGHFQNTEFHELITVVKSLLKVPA
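system = RBBP9 protein | input = RBBP9 at 2.5 µM in dispensed solution, before mixing | measured by = fluorescence polarization (mP), excitation 525 nm, emission 598 nm | incubation = enzyme-compound preincubation 30 min, then probe labeling 45 min, 25 °C | buffer or medium = Tris-NaCl-Pluronic buffer, pH 8.0 | compound = single dose 7.94 µM | also added = FP-Rh probe, 375 nM dispensing solution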
p97 inhibitor = blocks human p97 ATPase activity; P55072; recombinant p97 ATPase, Kinase-Glo ATP luminescence, 3 h; inhibition, % at 8 µM; hit rate 0.42% among 220,000; in the data active means inhibition above about 15%;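 further: 0% = DMSO vehicle and 100% = wells lacking enzyme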
PfM18AAP inh = PfM18AAP enzyme inhibition; inhibition, % at 7.35 µM; recombinant PfM18AAP, H-Glu-NHMec fluorogenic cleavage; AID 1822; hit rate 1.2% among 290,000;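 active means inhibition above the campaign mean inhibition over all tested compounds plus 3 SD, cut at about 28% in these data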;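 further: 0% = plate median of test compound wells and 100% = 2 mM ZnCl2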
L929 necroptosis = blocks zVAD induced death of L929 cells. hit rate 0.38% among 220,000. viability rescue, % at 10 µM. L929 zVAD necroptosis rescue, ATP luminescence, 24 h; with zVAD 60 µM. AID 1377;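 active means activation, scaled between plate controls, above about 75%, limit read from the data; inactive means activation under that limit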;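 further: 0% = zVAD with DMSO and 100% = DMSO alone without zVAD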
Wee1 stabilizer = blocks degradation of human Wee1 kinase. hit rate 1.2% among 220,000. P30291. reporter increase, % at 5 µM. HeLa Luc-Wee1K328M stability, luciferase luminescence; 100% = proteasome inhibitor MG132 effect;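 active means activation above the mean of all tested compounds plus 3 SD, set per screening run, cut at about 8.8% in these data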;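 further: cells exposed to compound for 20 h before luminescence read; 0% = DMSO alone and 100% = MG132 at 30 µM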
zVAD necrop conf = confirmed blocker of zVAD induced death in L929 cells | shares compounds with L929 necroptosis | L929 zVAD-induced necroptosis rescue, ATP luminescence, 24 h | hit rate 16% among 760 | AID 463117 | activation (protection from necroptosis), % at 10 µM;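 active means mean protection from necroptosis of at least 50% over duplicate tests; inactive means mean protection below 50%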;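 further: 0% = cells with zVAD alone and 100% = vehicle cells without zVAD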
The depositor's hits bear a star; x = not tested or not shown. Compounds with a hit are over-represented: about 2.7% of the library has one in this group of screens.

SMILES	TNF death inh	RBBP9 inh	p97 inhibitor	PfM18AAP inh	L929 necroptosis	Wee1 stabilizer	zVAD necrop conf
Cc1ccc(NC(=O)C2=CCN(S(=O)(=O)c3ccc(F)cc3)CC2)cc1	1.3	-5.5	0.5	1.2	x	1.4	x
COc1ccc(-n2c(=S)[nH]c3cc(C(=O)N4CCN(c5ccccc5)CC4)ccc3c2=O)c(OC)c1	x	x	x	-3.0	x	x	x
Nc1ccc(Nc2nc(-c3cc4ccccc4oc3=O)cs2)cc1	-5.9	6.8	10.0	-10.9	79.9*	-4.6	3.7
Cc1ccc(NC(=O)n2ccc(-c3ccc(-n4ccnc4)cc3)n2)cc1	14.2	6.6	9.2	1.3	82.1*	0.8	49.8
N#Cc1ccc(OCC(=O)NCC(c2cccs2)N2CCOCC2)cc1 (centres undefined)	x	x	x	2.8	x	x	x
NC(=O)C(C(=O)/C=C/c1ccc(Cl)cc1)=C1SCCS1	13.3	-3.0	7.9	-2.2	81.8*	-2.5	1.1
COc1ccc(-n2nnc3c(=O)n(CC(=O)N4CCCC4)cnc32)cc1	-0.7	-8.4	-0.3	-0.3	0.4	1.3	x
COc1cc(/C=N/n2c(-c3ccccc3)n[nH]c2=S)ccc1O	0.5	-7.3	-4.6	19.8	3.8	0.2	x
O=C(CSC1=NCCN1)NC12CC3CC(CC(C3)C1)C2	-7.7	-6.6	4.9	-1.1	85.1*	1.1	2.5
O=C(/C=C\c1ccccc1)Nc1nccs1	23.9	-7.6	1.4	-4.1	103.2*	8.1	6.5
O=C(Cc1ccccc1)Nc1nc2ccccc2s1	11.8	-6.2	2.1	2.7	0.9	2.3	x
Cc1cc(C(=O)COc2cccc(-n3cnnn3)c2)c(C)n1-c1ccccc1	-6.8	-6.2	6.2	3.9	81.0*	-0.6	35.7
COc1ccc(OCC(=O)Nc2ccc(C)c(S(=O)(=O)N(C)C)c2)cc1	-0.3	-8.8	-1.8	4.6	80.6*	-0.1	2.4
C=CCOC(=O)C1=C(C)NC(SCC(=O)Nc2nccs2)=C(C#N)C1c1cccs1 (centres undefined)	12.1	-7.2	-7.5	-10.2	87.5*	2.7	66.1*
COC(=O)CCc1c(C)[nH]c(C(=O)OCc2ccccc2)c1C	-1.4	-4.5	-6.5	3.7	76.5*	-2.2	1.0
CN(c1ccc(C(=O)Nc2nccs2)cc1)S(=O)(=O)c1ccccc1	48.7	-3.1	3.1	-5.6	88.6*	3.2	85.9*
O=[N+]([O-])c1ncn(Cc2c(Cl)cccc2Cl)n1	96.2*	-5.9	5.8	0.6	94.1*	-0.3	3.5
CC1CCC/C=C/C(=O)c2c(O)cc(O)cc2CC(=O)O1 (centres undefined)	-25.8	x	x	x	83.9*	x	32.5
C(=N\Nc1nc2ccccc2[nH]1)/c1ccncc1	30.4	-0.5	-3.3	3.8	78.0*	3.0	50.9*
CS(=O)(=O)N(CC(=O)O)Cc1cccc(CN(CC(=O)O)S(C)(=O)=O)c1	x	x	x	1.0	x	x	x
O=C(NC1CCCCCCC1)c1cc(COc2ccc3ncccc3c2)on1	-6.3	-4.9	-3.5	0.9	76.4*	-0.9	-0.4
C=CCn1nnnc1SCC(=O)Nc1cccc(C(F)(F)F)c1	x	x	x	-2.9	x	x	x
CCC(=O)Nc1nc2cc(OC)ccc2s1	-2.5	1.2	8.0	-2.5	88.3*	1.8	29.1
O=C(N/N=C/c1ccccc1)c1n[nH]c2c1CCCC2	-0.3	-4.4	-3.9	2.2	82.6*	0.0	10.3
Cc1ccc(NC(=O)c2ccccc2)cc1	-2.3	-6.5	-2.5	1.3	0.0	0.3	x
CC(C)=CC(=O)Nc1nc2ccc([N+](=O)[O-])cc2s1	-5.0	-6.4	0.9	3.1	77.4*	-0.7	37.9
COc1ccc(CNCc2cccc(Oc3ccccc3)c2)cc1	0.9	1.4	-6.3	5.4	-0.3	2.0	x
O=C(/C=C/c1ccc2ccccc2n1)N1CCN(S(=O)(=O)c2ccccc2F)CC1	1.8	-0.5	2.5	1.5	83.7*	-1.1	4.7
CC(C)(C)c1ccc(NC(=O)COC(=O)C2(C)CC2(Cl)Cl)cc1 (centres undefined)	3.7	-3.2	-0.3	-7.2	76.7*	1.3	2.3
COc1ccc2nc(NC(=O)CCc3cc(OC)c(OC)c(OC)c3)sc2c1	6.0	9.2	-1.3	0.5	87.7*	-2.6	4.1

Screening results deposited in PubChem by several laboratories.
